Measurements taken from the EternaBench riboswitch data.

System: MS2 coat protein
Test: apparent Kd, MS2 coat protein; higher = weaker binding; RNA-MaP array; FMN 200 µM where present
Procedure, shortened: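 SNAP-549-labelled MS2 coat protein, doubled from 0.7 or 1.5 nM to 3 µM, was titrated over designs transcribed by stalled E. coli RNA polymerase on Illumina sequencing-chip clusters. Titrations were run without and then with constant ligand in 100 mM Tris-HCl pH 7.5, 80 mM KCl, 4 mM MgCl2, BSA, DTT, yeast tRNA and Tween-20. The apparent Kd is the median of filtered per-cluster fits to green signal normalised to red-channel RNA signal and control-cluster median Fmax.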

[1] = designed as: ON switch for flavin mononucleotide, no ligand
[2] = ligand present: flavin mononucleotide, designed as: ON switch for flavin mononucleotide
[3] = designed as: OFF switch for flavin mononucleotide, no ligand
[4] = ligand present: flavin mononucleotide, designed as: OFF switch for flavin mononucleotide

Sequence	apparent Kd [1] [nM]	apparent Kd [2] [nM]	apparent Kd [3] [nM]	apparent Kd [4] [nM]
GGAGGACGAAACAUGAGGAUCACCCAUGUGUUAUAAUUAAUAUAGGAUAUGUUUAUACUUUUUGGGCAGAAGGAUGAUAAUGCC	19.6	16.1		
GCGAUUAAGUAGAAGGUACGUUAUAAGACAAUGUAAGGAUAUACUGACAUGAGGAUCACCCAUGUAAAAUUAGUUUACUGUCGC	7.34	6.44		
GUUGAAGUCACAGGAUAUACGUCGUCUGUUGCCGUAGAAGGGUGAACUCAGCCUGACCGUGACAUGAGGAUCACCCAUGUGACC	15.3	19.6		
UGUCGGAGCAGAGGAUAUUACAUGAGGAUCACCCAUGUAUGAACCAAUAGCAGGAAACAGCAAUGUAAGAAGGCUGCUCCGACA			10.3	77.4
GUCGGAAACGACAAAAGUACCGGAGCAGAAGGCAUGUCAUAAGACAUGAGGAUCACCCAUGUGCAUGAGGAUAUGCUCCGGUAC	5.45	4.68		
ACAUGAGGAUCACCCAUGUAAAAUGAAGAAGGUAUAUACUUGAGGAUCACCCAUGUACAUGGGAAUAAGGAUAUUCUAAUAAUU	13.5	12.6		
AACUGAGCCCAAGGAUAUCCUCACUUCCACUACAUGAGGAUCACCCAUGUCAGAUCGUCUGUGUAGGAGAAGGUGGUGUACAUG	330	623		
CGAAGUCCGUAGAAGGGUGACAUGAGGAUCACCCAUGUGCGAGCCGUGGGAGUCAGCGGCUCGCCACAGGAUAUACGGAGCACG	30.6	26		
AUGUUAUAUGAAGGAUAUACUUAACAUGAGGAUCACCCAUGUGGUGUUGUGAGUGAGUGAGUUUAGUAGAAGGUCAAUUCUUUU			256	263
GUCCGGCGUGUAGGAUAUGGAUCCGAUUAGGAUCCAGAAGGACAUGAGGAUCACCCAUGUACAUGUAAACAGUCAUCACCGGAG			9.11	58.9
ACACAUGAGGAUCACCCAUGUAGCUGGCGUCUGCGCCAGCCACAGGAUAUACGGCUACACAAGCCGUAGAAGGGUGAUAAACAC	62.9	27.2		
AUGAUUAUAUUAUACAUGAGGAUCACCCAUGUUAUAAGUCAUGAGGAUAUGGUAUUGUAGUUAUUCCAGAAGGCAUUUAACUUA	7.02	5.79		
AUAUUAAGUGUGAGGAUAUGCUGGUCCUUGGAUCAGCAGAAGGCACAUGAGGAUCACCCAUGUAAUAUAUUUAU			90.4	349
ACAUGAUAUGUAGGAUAUCACAUUAAUUGUUUUAUAAUUGUAUUUAGGAUUUGAGAAGGACAUUUACAUGAGGAUCACCCAUGU			15.8	11.3
UGUGUGUGACAGGAUAUGCUGGUUGUGAGACGGGUAGAAGGGUCUACAUGAGGAUCACCCAUGUGGCCGGUUGG			23.1	20.6
GGAUAGGACAGAGGAUAUACGUGCUAGAGAUACUAGCAAAAUUUCCUCACAUGAGGAUCACCCAUGUAGAAGGCAGUCCUAUCG			4.95	7.33
UAAAUUAACAAGAAGGCUAACAUGAGGAUCACCCAUGUUGUACAUGGAUAUAGAGGAUAUUGCUAAUAAUUUUUUAUCAUAAUU			20.8	17.6
AAUGUCUGAGGAUAUCGUUUUUUGUACAUGAGGAUCACCCAUGUUUUAUUUUGUAUAUUACGAGAAGGCAGUGGAA			24.1	18.5
AUCAGCUCGUCAGGAUAUACGUCACUGCGUCAGCAGUGUAAUAAAAUAACAUGAGGAUCACCCAUGUAGAAGGGACGAGCUGAU			6.36	6.75
UUGGGACAUGAGGAUCACCCAUGUCAGGAUAUCCCGGCCCGCCCGUGAGGGCGGGCCGGGAGAAGGGACCUUUG			41	42.9
AAAAAACAUGAGGAUCACCCAUGUGAGGAUAUCGGAAAAAAAAAAAAAAAAAAAAAAACGAGAAGGCACAAAAA			60.8	71.7

Sequence	apparent Kd [1] [nM]	apparent Kd [2] [nM]	apparent Kd [3] [nM]	apparent Kd [4] [nM]
GCAACGCCUGACAUGAGGAUCACCCAUGUUAGAUUGUUAUGUCAGGAUAUUGUCGCGAAACGUGAUGAGAAGGGAUAUGUUGCU	815	53.9		
AAAAUACAUGAGGAUCACCCAUGUUAGGAUAUCCAAGGUCUGACCCUCAGGGUCAGAAGGAGAAGGGAUGUGGU			56.7	67.7
ACAUGAGGAUCACCCAUGUGAUGAUCUUCCAUGUCAUAUUUCAGAAGGCACGCAUGUUUAAUGAGUGAGGAUAUGGAAUAUGCG			802	553
AAAGUAGGAGGAUAUACAUAGAUACAGAUACAUGUAGACGUACAUGAGGAUCACCCAUGUAGAAGGCCUAUGUA			65.9	212
UUUACUUUGUAGAAGGGUGACAUGAGGAUCACCCAUGUGCGUCGCCUGAAAGACCAGGGUACGCCACAGGAUAUACAAAGUAAG	56.5	40.4		
GUCGGAAACGACAAUGAUAGGACUGAGGAUAUACAUAAGUUAGUCCAUACAUGAGGAUCACCCAUGUAGAAGGCAGUCCUAUCU			7.78	33.4
ACAGACCAACAGAAGGGUGAGGUGUUGUUCUUCACAGGAUAUGUUGGCAACAUGAGGAUCACCCAUGUUGGUUUUGAAGUACGU	16.3	4.68		
UUGGACGUCGUAGGAUAUGCAGGAUAUUCCUACAUGAGGAUCACCCAUGUUGACAUGGAAGAAGGACAGAAGGACGAUGUCCAU	11	5.38		
CUAUUUUGUGCCUCAUUUACAUGAGGAUCACCCAUGUUAACUUAGGAUAUAUUUAUAUUGUUAGAGUAGAAGGAAGUACAAUUU			83.5	55.9
UAUGUGUCAGGAUAUUAGUAGUGUGUGGAUACAUAUAUUGCUGAGAAGGGACAUGAGGAUCACCCAUGUACCUU			16.2	17.5
GUACAGAUCACAGGAUAUCACGUCGUUUAGACGUGAGAAGGGUGAUCACACAUGAAUAUUAAUACAUGAGGAUCACCCAUGUAC	36	97.7		
CUUUACAUAGGAUAUAGUUGCUUUUACAUGAGGAUCACCCAUGUCUCUCCUCUCUCUCUUCUAGAAGGAUGUUUCU			56.3	48.5
AGGAAGUGAGGAUAUGCAGUGGCUUGUAGACGCAAGCACUUGUAGAAGGCACAUGAGGAUCACCCAUGUUUAAA			30.8	37.3
GCGUGUCAUGUAGGAUAUGACACAGGAAACUGGUCAGAAGGACAUGAGGAUCACCCAUGUAAAAUGUUCAAGAAUAACGCAUGC			40.6	137
UGAGCGACCACAGGAUAUACUUGGUAAGACCGAGUAGAAGGGUGGAAGAGCGUGCAGUGACAUGAGGAUCACCCAUGUGGUUGU	215	77.5		
AGUCGGAGCAGAGGAUAUAUACAUGAGGAUCACCCAUGUAAAGAUCAAAGCAGGAAACUGCAAGUAUAGAAGGCUGCUCCGACA			108	231
AAAUAAUUGUCAGGAUAUGGCAUGUAGACGAUGCCAGAAGGGACAUGAGGAUCACCCAUGUUGCUCAACACUGGGAGACGUAAG			133	273
UAUAAGAACGAAGGAUAUGGUUACAUGAGGAUCACCCAUGUAUUAAUAUUGAUCUAUUUUUAUAACCAGAAGGUCGAGAGUAAA			27.4	39.7
AGGACCAAAACAUCUACAUGAGGAUCACCCAUGUAUCGUAUGCAGGAUAUCCAUGGGUGGGCAGAGGAGAAGGGCAUUAAAAGA	61.6	124		
CCAUGGCAUGUAGGAUAUGUCUGACAAAGUCAGACAGAAGGACAUGAGGAUCACCCAUGUAAAAGAAAACCAACAUAGCCAUGG			6.23	5.88
